Laboratory results taken from the EternaBench riboswitch data.

System: MS2 coat protein
Assay: apparent Kd, MS2 coat protein; higher = weaker binding; RNA-MaP array; FMN 200 µM where present
Method in brief: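 The titrant was SNAP-549-labelled MS2 coat protein, run from 0.7 or 1.5 nM in doubling steps to 3 µM. It was applied to designs transcribed by stalled E. coli RNA polymerase on Illumina sequencing-chip clusters, without ligand first and then with constant ligand, in 100 mM Tris-HCl pH 7.5, 80 mM KCl, 4 mM MgCl2, BSA, DTT, yeast tRNA and Tween-20. The apparent Kd is the median of filtered per-cluster binding-curve fits, with green signal normalised to red-channel RNA signal and control-cluster median Fmax.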

[1] = designed as: OFF switch for flavin mononucleotide, no ligand
[2] = ligand present: flavin mononucleotide, designed as: OFF switch for flavin mononucleotide
[3] = designed as: ON switch for flavin mononucleotide, no ligand
[4] = ligand present: flavin mononucleotide, designed as: ON switch for flavin mononucleotide

## AGAUCUACAGGAUAUACAUGAAAGAUCAUCAUGACCCUUCAACAUGAGGAUCACCCAUGUAGAAGGGUAGAUCA
[1]
  apparent Kd: 27.7 nM
[2]
  apparent Kd: 13.5 nM

## AAUAUUUUUUGAGGAUAUUCAUACACUGUAUACGGAGAAGGCAAACAAUCAUGAGGACAUGAGGAUCACCCAUGUUGUGACCAU
[3]
  apparent Kd: 20.1 nM
[4]
  apparent Kd: 12.8 nM

## UGUCUAUAUGAAGGAUAUCUAAGCAUAAACCGUAGAGAAGGUCAAUAGUACAUGAGGAUCACCCAUGUUAGAAUUGAAGGGUUU
[1]
  apparent Kd: 17.6 nM
[2]
  apparent Kd: 23.2 nM

## AAAAUCAAAUCAGGAUAUUCAUACACUACAUACGGAGAAGGGAUACAAUCAUGAGGACAUGAGGAUCACCCAUGUUGUGACCAU
[3]
  apparent Kd: 102 nM
[4]
  apparent Kd: 54.8 nM

## UAAGUUUUGGUAGGAUAUACUUUAAAUUUCUCUAUCCAUACAUGAGGAUCACCCAUGUUUACAUUGUAGAAGGACCUUUAUGUU
[1]
  apparent Kd: 36.8 nM
[2]
  apparent Kd: 34 nM

## GUUAGCUCGUGAGGAUAUACAACACUGCUUCGGCAGUGUAUUAAGAUCACAUGAGGAUCACCCAUGUAGAAGGCACGAGCUGAU
[1]
  apparent Kd: 12.8 nM
[2]
  apparent Kd: 256 nM

## GACUAGUAAGGAUAUCAAGUUCUCCACAUGAGGAUCACCCAUGUCGAUAACCUCUGACAAUGAGAAGGUGCUGACU
[1]
  apparent Kd: 35.1 nM
[2]
  apparent Kd: 31.9 nM

## UUGGUUGUCGUAGGAUAUGGAGGAGAUUCCUACAUGAGGAUCACCCAUGUUCGCAUGGAAGAAGGCCAGAAGGACGAUGACCAU
[3]
  apparent Kd: 80.5 nM
[4]
  apparent Kd: 62 nM

## GCAGCACAAUAUUACAUGAGGAUCACCCAUGUCGAUUGUUAUGAGGAUAUGCAUCGUAUGAAGUUGCAGAAGGCAUUGUGCUGC
[3]
  apparent Kd: 9.4 nM
[4]
  apparent Kd: 6.09 nM

## AGUUACAUACUCAACAUGAGGAUCACCCAUGUACUCUCUUGUAAGGAUAUACAUUCGUAUUGAAAGUAGAAGGUACUAAUUAUG
[3]
  apparent Kd: 89.1 nM
[4]
  apparent Kd: 77.3 nM

## CAGCAUCAUGUAGGAUAUGCGUGGCGAAGCUAUGCAGAAGGACAUGAGGAUCACCCAUGUCUUAGCUAGCGUACUAGCUUGCUG
[1]
  apparent Kd: 7.5 nM
[2]
  apparent Kd: 21.4 nM

## CACGGAUGAUCAGGAUAUGCUAAAGCAGGCUGACAUGAGGAUCACCCAUGUCCCAGAAACUGUGGGCAGAAGGGAUGUAAUGUU
[3]
  apparent Kd: 49.8 nM
[4]
  apparent Kd: 12.2 nM

## CUCGUUAUGUUAGGAUAUGAUGCAUCCCGAUAAUCAGAAGGAACAUGAGGAUCACCCAUGUGACAUUUGGUGAAUACAAGCCAG
[1]
  apparent Kd: 6.79 nM
[2]
  apparent Kd: 7.96 nM

## UGUUCUAUGUAGAAGGCCCAUAUCUGUUUUUAGGGAGGAUAUACAUGAGGAUCACCCAUGUGUAGAGCUGGUGGACUGGUCAGC
[1]
  apparent Kd: 13.7 nM
[2]
  apparent Kd: 40.1 nM

## ACAUGCAUAGCGAUAUGAUCGAGAGAUCAUGUCGAAAAUUUUAGAAGGACAUGAGGAUCACCCAUGUAGGAUAUGGGAGCAUGA
[3]
  apparent Kd: 62.6 nM
[4]
  apparent Kd: 16.3 nM

## AAUUAUUUACAGAAGGAGUAAGAUUAUGUAUUACUAGGAUAUGUUCACAUGAGGAUCACCCAUGUACUAGUUGGUUUUUUAUGU
[1]
  apparent Kd: 10.5 nM
[2]
  apparent Kd: 17.1 nM

## GUGGAGUACGUAGGAUAUGUAGGAUAUUCCUACAUGAGGAUCACCCAUGUUUACAUGGAAGAAGGACAGAAGGACGUGCUCCAG
[3]
  apparent Kd: 1430 nM
[4]
  apparent Kd: 14.3 nM

## CUUAGUAUCUAGGAUAUCUAGUACAUAGUAUCUAGAGAAGGAGAUACAUGAGGAUCACCCAUGUUCUGUGAUCU
[1]
  apparent Kd: 272 nM
[2]
  apparent Kd: 40.4 nM

## CGCCACUUAACAGCGGCGCGGUCGAGAAGGGUACAUGAGGAUCACCCAUGUCACGUUCCUCCUGUACAGGAUAUCGUACGGGUA
[1]
  apparent Kd: 65.6 nM
[2]
  apparent Kd: 117 nM

## CUUCGACAUGAGGAUCACCCAUGUCAGGAUAUUGUGUAUCGGGUUUUUUACGGAAAGGCGAGAAGGGAUGUGUG
[1]
  apparent Kd: 27.6 nM
[2]
  apparent Kd: 22.3 nM

## AGCUACGUUUCGUAGCAGCUAGGUGAGGAUAUCCUUAACAUGAGGAUCACCCAUGUAUAGCCAUGGGAGAAGGCGCCUAGAAAG
[3]
  apparent Kd: 723 nM
[4]
  apparent Kd: 55.3 nM

## GGUUGGCGAGGAUAUACAUGAGGAUCACCCAUGUGGUCCUGUGGCUGAUCUUGCCUUUGUAGAAGGCGCAAAUC
[1]
  apparent Kd: 18.5 nM
[2]
  apparent Kd: 37.8 nM

## AUAUAACAUGAGGAUCACCCAUGUCAACAAAGUCGAGGAUAUGGGCAAAUAAAAUAAGAACCAGAAGGCGAAUAAU
[3]
  apparent Kd: 291 nM
[4]
  apparent Kd: 51.9 nM

## CUAUCGUUGCAGAAGGUUAAAUAAUUUCUCAUCUUGUUUACAUGAGGAUCACCCAUGUAUUUGUUGAAGGAUAUGCAAGUGUUG
[1]
  apparent Kd: 12.5 nM
[2]
  apparent Kd: 11 nM

## UUGAGGUCAGGAUAUGCAUGGCGGGACUUGCGUCGUGGCGUGGAGAAGGGACAUGAGGAUCACCCAUGUGGAGG
[1]
  apparent Kd: 129 nM
[2]
  apparent Kd: 94.9 nM

## AGCUAGUCAGGAUAUGCGAACAUGUCAAAAGACGUGAAGGGACAUGAGGAUCACCCAUGUAGAAGGGACUAGCA
[1]
  apparent Kd: 31.8 nM
[2]
  apparent Kd: 35.9 nM

## UGGGUGGUAUGAGGAUAUGCGCGCGAAACGCGCGCAGAAGGCAUGUCAAUAGACAUGAGGAUCACCCAUGUAUUAUCCAUCCAA
[3]
  apparent Kd: 412 nM
[4]
  apparent Kd: 28.3 nM

## GUUCUUCCUGUAAGGAUAUCCAUGUAUCAAAGCAUGGAGAAGGUACAUGAGGAUCACCCAUGUCACCCGCGUUA
[1]
  apparent Kd: 20.2 nM
[2]
  apparent Kd: 45.3 nM

## UGUGGUGGUUAGGAUAUAAUUAGAGGUUACUCGUUAGAAGGAGCUACAUGAGGAUCACCCAUGUGACUGUCCGC
[1]
  apparent Kd: 29.8 nM
[2]
  apparent Kd: 35.1 nM

## GACUGCUGAGGAUAUACAUGAGGAUCACCCAUGUGCUUCAGCUACGAGAGUAGCAUUGGUAGAAGGUAGUAGUC
[1]
  apparent Kd: 12.1 nM
[2]
  apparent Kd: 22.1 nM

## AUAUUAAGUGUGAGGAUAUGCUGGUCCUUGGAUCAGCAGAAGGCACAUGAGGAUCACCCAUGUAAUAUAUUUAA
[1]
  apparent Kd: 102 nM
[2]
  apparent Kd: 306 nM

## UAUGCGAGAGGAUAUACAUGAGGAUCACCCAUGUGUCCGACACAAUUCAGUUGCAUAUGUAGAAGGCUUGCGAC
[1]
  apparent Kd: 14.4 nM
[2]
  apparent Kd: 19.6 nM

## ACAUUGUUACAGGAUAUCGUUGGUUUUAUCCUGCGAGAAGGGUAUACAUGAGGAUCACCCAUGUUAUCCUCAUU
[1]
  apparent Kd: 18.7 nM
[2]
  apparent Kd: 21.8 nM

## GCUGGGUCAGGAUAUACAGGGUCGAAAGAUCUGUGAUACCUACAUGAGGAUCACCCAUGUAGAAGGGACUGGGC
[1]
  apparent Kd: 15.7 nM
[2]
  apparent Kd: 38.1 nM

## AAAUUUAACGAAGGAUAUACUAACAUGAGGAUCACCCAUGUGUGCUUCGUGUUGCUGAAAUUCGGGUAGAAGGUCGUAUACAUA
[1]
  apparent Kd: 54.8 nM
[2]
  apparent Kd: 145 nM

## GUGUACAGAGGAUAUAUAUGAGCAUGGAAACAUGCAAGAUCACAUGAGGAUCACCCAUGUAGAAGGCUGUACAC
[1]
  apparent Kd: 88.4 nM
[2]
  apparent Kd: 541 nM
